pIC50: −log10 of the molar value. Calls of active or inactive are those of the source. The calls are words filed in the database; no cut-off is given here.
Legend:
[1] = molecular target: T1, Proto-oncogene tyrosine-protein kinase receptor Ret (Homo sapiens, UniProt P07949); assay: Inhibition of RET kinase expressed in Sf9 cells at 5000 nm
Summary of the method: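 RET kinase domain (intracellular aa 713–1072, short isoform), expressed in Sf9 insect cells and Ni-purified. 100 ng enzyme was screened at a single 5000 nM concentration, in triplicate. Reaction: MOPS pH 7.4, MgCl2, ATP (100 µM stock) plus [γ-33P]ATP 1 µCi, and poly(Glu-Tyr) substrate, 30 min at room temperature. Stopped with 0.5% H3PO4, filtered on phosphocellulose, read as scintillation cpm (mean of three).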

[2] = molecular target: T1, Proto-oncogene tyrosine-protein kinase receptor Ret; assay: Inhibition of RET kinase in Sf9 cells; assay type: cell-based
[3] = molecular target: Vascular endothelial growth factor receptor 2 (Homo sapiens) (UniProt P35968); assay: Inhibitory of VEGFR2
[4] = molecular target: Proto-oncogene tyrosine-protein kinase Src (Homo sapiens) (UniProt P12931); assay: Inhibitory of c-SRC
[5] = molecular target: Angiopoietin-1 receptor (Homo sapiens) (UniProt Q02763); assay: Inhibitory of TIE2
SK-N-MC = assay: Inhibition of chimeric human EGFR/RET kinase expressed in SK-N-MC cells after 1 hr by Western blotting; assay type: cell-based
[6] = molecular target: Tyrosine-protein kinase Lyn (Homo sapiens) (UniProt P07948); assay: Inhibitory of lyn
Tyrosine-protein kinase Lyn (Homo sapiens), sequence (P07948 2-512 limits assumed): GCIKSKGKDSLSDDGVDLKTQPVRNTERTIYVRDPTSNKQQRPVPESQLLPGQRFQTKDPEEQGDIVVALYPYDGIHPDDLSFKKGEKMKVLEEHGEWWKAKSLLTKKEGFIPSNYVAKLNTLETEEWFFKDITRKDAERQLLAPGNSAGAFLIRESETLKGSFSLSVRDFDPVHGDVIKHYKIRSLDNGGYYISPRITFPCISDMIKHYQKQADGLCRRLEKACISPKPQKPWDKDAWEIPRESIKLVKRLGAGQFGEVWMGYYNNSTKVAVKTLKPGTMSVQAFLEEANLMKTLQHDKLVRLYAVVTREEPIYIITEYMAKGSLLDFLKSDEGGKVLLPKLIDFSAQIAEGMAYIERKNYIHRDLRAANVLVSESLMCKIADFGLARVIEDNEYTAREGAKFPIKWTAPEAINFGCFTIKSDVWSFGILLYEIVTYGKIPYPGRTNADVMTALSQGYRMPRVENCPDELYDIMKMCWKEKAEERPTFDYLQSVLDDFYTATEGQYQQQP

T1 sequence (P07949 whole entry, the tested form may be a part, canonical isoform): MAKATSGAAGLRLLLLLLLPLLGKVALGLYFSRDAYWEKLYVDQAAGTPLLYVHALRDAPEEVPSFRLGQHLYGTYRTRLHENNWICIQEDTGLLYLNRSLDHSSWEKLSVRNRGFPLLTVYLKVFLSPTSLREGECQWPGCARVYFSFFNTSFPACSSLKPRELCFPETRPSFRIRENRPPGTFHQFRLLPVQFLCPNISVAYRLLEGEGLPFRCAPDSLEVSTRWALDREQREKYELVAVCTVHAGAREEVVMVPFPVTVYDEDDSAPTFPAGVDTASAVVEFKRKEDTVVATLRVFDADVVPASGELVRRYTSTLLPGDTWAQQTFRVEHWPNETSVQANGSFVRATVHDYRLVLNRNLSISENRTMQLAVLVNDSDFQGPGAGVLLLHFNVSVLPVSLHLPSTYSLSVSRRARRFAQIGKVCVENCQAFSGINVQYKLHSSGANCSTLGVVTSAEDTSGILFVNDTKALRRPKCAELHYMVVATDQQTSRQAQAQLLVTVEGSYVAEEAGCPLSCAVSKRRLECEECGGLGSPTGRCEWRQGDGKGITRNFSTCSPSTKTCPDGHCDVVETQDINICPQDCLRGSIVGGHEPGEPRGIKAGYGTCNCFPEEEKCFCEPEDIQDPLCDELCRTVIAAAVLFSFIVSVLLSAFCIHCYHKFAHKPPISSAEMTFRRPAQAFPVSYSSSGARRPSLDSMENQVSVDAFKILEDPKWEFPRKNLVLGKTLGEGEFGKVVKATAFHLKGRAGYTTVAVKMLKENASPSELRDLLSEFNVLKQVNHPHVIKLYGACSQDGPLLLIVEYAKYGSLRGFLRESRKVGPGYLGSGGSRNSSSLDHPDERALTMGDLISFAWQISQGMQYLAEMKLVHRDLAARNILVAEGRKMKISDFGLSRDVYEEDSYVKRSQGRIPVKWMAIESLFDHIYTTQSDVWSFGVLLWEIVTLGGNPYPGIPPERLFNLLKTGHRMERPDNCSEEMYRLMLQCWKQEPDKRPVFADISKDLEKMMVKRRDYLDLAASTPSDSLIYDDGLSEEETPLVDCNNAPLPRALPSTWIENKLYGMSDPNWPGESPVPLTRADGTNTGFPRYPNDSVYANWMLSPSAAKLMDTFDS
Proto-oncogene tyrosine-protein kinase Src (Homo sapiens), sequence (P12931 2-536 limits assumed): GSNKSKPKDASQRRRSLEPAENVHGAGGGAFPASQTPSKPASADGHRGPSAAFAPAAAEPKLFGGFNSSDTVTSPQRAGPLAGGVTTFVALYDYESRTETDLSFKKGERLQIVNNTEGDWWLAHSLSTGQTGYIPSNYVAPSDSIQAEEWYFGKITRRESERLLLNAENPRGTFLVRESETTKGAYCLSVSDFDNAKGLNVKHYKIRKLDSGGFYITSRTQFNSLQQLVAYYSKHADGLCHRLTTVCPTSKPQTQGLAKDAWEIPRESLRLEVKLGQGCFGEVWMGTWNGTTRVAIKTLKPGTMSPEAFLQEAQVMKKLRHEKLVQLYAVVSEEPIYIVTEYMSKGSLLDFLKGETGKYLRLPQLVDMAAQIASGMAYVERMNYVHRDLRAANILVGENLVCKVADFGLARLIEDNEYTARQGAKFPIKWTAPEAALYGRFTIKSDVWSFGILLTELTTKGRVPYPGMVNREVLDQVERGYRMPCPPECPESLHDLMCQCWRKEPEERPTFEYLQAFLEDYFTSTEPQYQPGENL
Vascular endothelial growth factor receptor 2 (Homo sapiens), sequence (P35968 whole entry): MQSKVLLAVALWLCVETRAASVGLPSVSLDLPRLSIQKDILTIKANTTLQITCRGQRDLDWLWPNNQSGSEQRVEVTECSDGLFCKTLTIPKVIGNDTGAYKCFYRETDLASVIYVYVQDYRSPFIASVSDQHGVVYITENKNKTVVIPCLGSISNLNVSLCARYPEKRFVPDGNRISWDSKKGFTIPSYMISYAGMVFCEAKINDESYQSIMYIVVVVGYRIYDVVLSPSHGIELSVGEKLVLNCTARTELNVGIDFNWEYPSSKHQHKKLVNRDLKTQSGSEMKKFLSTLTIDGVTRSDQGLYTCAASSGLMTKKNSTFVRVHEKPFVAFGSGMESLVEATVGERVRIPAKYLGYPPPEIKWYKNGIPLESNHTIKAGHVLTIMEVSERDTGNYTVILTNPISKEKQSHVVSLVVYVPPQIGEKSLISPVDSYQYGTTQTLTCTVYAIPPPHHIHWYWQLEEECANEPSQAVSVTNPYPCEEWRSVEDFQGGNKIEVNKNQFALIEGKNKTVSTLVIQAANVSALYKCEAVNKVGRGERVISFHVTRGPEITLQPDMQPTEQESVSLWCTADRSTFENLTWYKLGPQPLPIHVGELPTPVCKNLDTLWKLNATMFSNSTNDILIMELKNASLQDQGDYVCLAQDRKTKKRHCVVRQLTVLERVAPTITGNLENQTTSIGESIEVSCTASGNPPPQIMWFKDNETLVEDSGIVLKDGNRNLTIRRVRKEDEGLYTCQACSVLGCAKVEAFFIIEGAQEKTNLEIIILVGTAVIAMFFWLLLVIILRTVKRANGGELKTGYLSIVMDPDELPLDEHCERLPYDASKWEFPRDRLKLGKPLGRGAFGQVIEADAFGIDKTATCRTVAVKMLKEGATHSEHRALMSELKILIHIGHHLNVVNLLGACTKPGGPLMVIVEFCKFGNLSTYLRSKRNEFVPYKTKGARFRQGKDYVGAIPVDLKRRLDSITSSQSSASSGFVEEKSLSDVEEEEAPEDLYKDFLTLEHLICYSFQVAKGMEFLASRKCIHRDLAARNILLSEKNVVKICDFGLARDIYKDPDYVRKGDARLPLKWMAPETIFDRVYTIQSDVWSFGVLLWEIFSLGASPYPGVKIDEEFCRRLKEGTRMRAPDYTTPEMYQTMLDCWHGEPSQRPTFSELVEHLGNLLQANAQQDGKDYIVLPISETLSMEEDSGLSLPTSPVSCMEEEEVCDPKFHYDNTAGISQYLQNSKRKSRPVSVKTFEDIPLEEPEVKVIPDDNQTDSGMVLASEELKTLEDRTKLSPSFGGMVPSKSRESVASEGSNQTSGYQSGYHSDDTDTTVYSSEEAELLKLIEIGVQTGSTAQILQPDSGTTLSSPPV
Angiopoietin-1 receptor (Homo sapiens), sequence (Q02763 whole entry): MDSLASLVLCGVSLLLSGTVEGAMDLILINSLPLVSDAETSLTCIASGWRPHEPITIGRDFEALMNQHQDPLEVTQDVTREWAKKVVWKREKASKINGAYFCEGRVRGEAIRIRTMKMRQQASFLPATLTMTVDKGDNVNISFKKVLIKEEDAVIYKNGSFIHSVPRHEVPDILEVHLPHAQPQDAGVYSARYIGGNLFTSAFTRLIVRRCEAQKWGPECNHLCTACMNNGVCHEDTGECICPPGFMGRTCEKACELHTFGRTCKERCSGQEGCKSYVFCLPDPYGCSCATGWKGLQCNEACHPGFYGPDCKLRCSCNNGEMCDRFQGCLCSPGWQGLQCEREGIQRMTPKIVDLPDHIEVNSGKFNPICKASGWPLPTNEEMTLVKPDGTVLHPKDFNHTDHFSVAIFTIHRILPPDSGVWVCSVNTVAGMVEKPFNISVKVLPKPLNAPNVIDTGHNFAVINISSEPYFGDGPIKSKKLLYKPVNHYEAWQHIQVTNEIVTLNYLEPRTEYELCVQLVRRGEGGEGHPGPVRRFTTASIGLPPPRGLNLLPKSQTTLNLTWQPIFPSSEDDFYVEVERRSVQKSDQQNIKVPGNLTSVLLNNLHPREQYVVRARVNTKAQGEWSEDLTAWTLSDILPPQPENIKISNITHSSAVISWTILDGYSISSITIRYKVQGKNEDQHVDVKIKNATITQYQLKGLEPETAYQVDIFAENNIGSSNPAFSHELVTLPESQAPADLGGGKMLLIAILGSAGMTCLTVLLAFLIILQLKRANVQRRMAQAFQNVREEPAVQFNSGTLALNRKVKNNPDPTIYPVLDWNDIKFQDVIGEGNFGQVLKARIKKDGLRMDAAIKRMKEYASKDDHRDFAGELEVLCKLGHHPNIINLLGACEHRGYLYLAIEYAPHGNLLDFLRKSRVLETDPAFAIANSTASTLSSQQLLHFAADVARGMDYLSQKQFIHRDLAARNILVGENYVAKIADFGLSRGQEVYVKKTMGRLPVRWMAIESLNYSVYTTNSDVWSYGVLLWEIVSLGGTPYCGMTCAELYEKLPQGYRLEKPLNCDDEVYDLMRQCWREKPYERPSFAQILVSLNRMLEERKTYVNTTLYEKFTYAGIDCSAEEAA

**Q.** How did the Activity [1] turn out when `O=C1Nc2ccc3ncsc3c2/C1=C/c1c[nH]cn1` was run?
**A.** Its Activity is 950 cpm.

**Q.** With `Oc1cc(Nc2ccnc3cc(-c4cccc(CNCCN5CCOCC5)c4)ccc23)c(F)cc1Cl` as the compound, how does the pIC50 [2] read?
**A.** The pIC50 was 7.12.

**Q.** Which results are given for `Cc1ccc(O)cc1Nc1ccnc2cc(-c3csc(CN4CCOCC4)n3)c(S(C)(=O)=O)cc12`?
**A.** Activity [3]: Active; Activity [4]: Active; Activity [5]: Active; ED50 (SK-N-MC): 0.045 µM; Activity [6]: Active; pIC50 [2]: 7.47

**Q.** Which Activity [1] does the source give for `O=C1Nc2ccc3ncsc3c2/C1=C/Nc1ccc2c(c1)CS(=O)(=O)C2` here?
**A.** Its Activity is 428 cpm.

**Q.** With `Cc1ccc(O)cc1Nc1ccnc2ccc(C(=O)NC(C)C)cc12` as the compound, how does the pIC50 [2] read?
**A.** The pIC50 was 7.02.

**Q.** Which Activity [1] does the source give for `CS(=O)(=O)c1ccc2nccc(Nc3cc(O)c(F)cc3Cl)c2c1` here?
**A.** The Activity was 460 cpm.

**Q.** How did the pIC50 [2] turn out when `Cc1ccc(O)cc1Nc1ccnc2cc(-c3ccccn3)ccc12` was run?
**A.** The pIC50 was 7.12.

**Q.** With `Cc1ccc(O)cc1Nc1cc(C(F)(F)F)nc2cc(-c3ccncc3)ccc12` as the compound, how does the pIC50 [2] read?
**A.** The pIC50 was less than 6.00.

**Q.** `Oc1cc(Nc2ccnc3cc(-c4ccc(CN5CCOCC5)o4)c(Cl)cc23)c(Cl)cc1F` was tested. Which pIC50 [2] did it give?
**A.** The pIC50 was less than 6.00.

**Q.** How did the pIC50 [2] turn out when `Oc1cccc(Nc2c(Cl)cnc3cc(-c4cncs4)ccc23)c1` was run?
**A.** Its pIC50 is 7.00.

**Q.** With `Cc1ccc(O)cc1Nc1ccnc2ccc(S(=O)(=O)NCC3CC3)cc12` as the compound, how does the pIC50 [2] read?
**A.** Its pIC50 is 7.05.

**Q.** With `Cc1ccc(O)cc1Nc1ccnc2ccc(S(C)(=O)=O)cc12` as the compound, how does the Activity [3] read?
**A.** Its Activity is “Active”.

**Q.** And the Activity [4]?
**A.** Its Activity is “Active”.

**Q.** What about the Activity [5] of the same compound?
**A.** The Activity was “Active”.

**Q.** And the Activity [6]?
**A.** The Activity was “Active”.

**Q.** With `Oc1cccc(Nc2ccnc3cc(-c4ccccn4)ccc23)c1` as the compound, how does the pIC50 [2] read?
**A.** The pIC50 was 8.22.

**Q.** How did the pIC50 [2] turn out when `Oc1cc(Nc2ccnc3cc(-c4cc5ccccc5o4)ccc23)ccc1Br` was run?
**A.** The pIC50 was 7.07.

**Q.** For `COc1cc2ncnc(Nc3ccc(Cl)c(O)c3)c2cc1OC`, which Activity [1] is on record?
**A.** The Activity was 298 cpm.

**Q.** With `NS(=O)(=O)c1ccc(-c2cnc3c(c2)/C(=C/c2cc(Br)c(O)c(Br)c2)C(=O)N3)cc1` as the compound, how does the Activity [1] read?
**A.** Its Activity is 355 cpm.

**Q.** `CN(C)S(=O)(=O)c1ccc(N/C=C2\C(=O)Nc3ccc4ncccc4c32)cc1` was tested. Which Activity [1] did it give?
**A.** The Activity was 1210 cpm.

**Q.** `OCc1nc(-c2ccc3c(Nc4cc(O)c(F)cc4Cl)ccnc3c2)cs1` was tested. Which pIC50 [2] did it give?
**A.** The pIC50 was 7.60.

**Q.** For `CS(=O)(=O)Cc1ccc(N/C=C2\C(=O)Nc3ccc4ncsc4c32)cc1`, which Activity [1] is on record?
**A.** Its Activity is 1310 cpm.
